Screening data (PubChem BioAssay)
In the library only some 1.6% were active in any assay of this set; here they are far more common.
LEDGF integ inh – blocks HIV-1 LEDGF/p75-dependent DNA integration | inhibition, % at 3.7 µM | hit rate 0.64% among 370,000 | AID 743269 | TR-FRET IN-LEDGF/p75 DNA integration, Eu/Cy5;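 active = inhibition above the screen-wide mean plus 3 SD, cut at about 13% in these data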;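 also: signal is the Cy5 over europium emission ratio at 671 and 618 nm; 0% = plate median of compound wells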
MBD2 DNA inh – blocks human MBD2 binding to methylated DNA; inhibition, % at 4.4 µM; hit rate 0.31% among 370,000; TR-FRET, MBD2 binding to methylated oligonucleotide; in the data active = inhibition above about 13%
UHRF1 binding – human UHRF1 methylated DNA binding inhibitors | Q96T88 | UHRF1 binding to methylated oligo, TR-FRET | inhibition, % at 4.4 µM | hit rate 0.75% among 370,000 | AID 687016; in the data active = inhibition above about 21%;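 also: UHRF1 SRA domain binding a hemimethylated CpG hairpin DNA probe; 0% = median of test compound wells and 100% = reference inhibitor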
Target sequence (Q96T88 whole entry, looked up, the tested form may be a part): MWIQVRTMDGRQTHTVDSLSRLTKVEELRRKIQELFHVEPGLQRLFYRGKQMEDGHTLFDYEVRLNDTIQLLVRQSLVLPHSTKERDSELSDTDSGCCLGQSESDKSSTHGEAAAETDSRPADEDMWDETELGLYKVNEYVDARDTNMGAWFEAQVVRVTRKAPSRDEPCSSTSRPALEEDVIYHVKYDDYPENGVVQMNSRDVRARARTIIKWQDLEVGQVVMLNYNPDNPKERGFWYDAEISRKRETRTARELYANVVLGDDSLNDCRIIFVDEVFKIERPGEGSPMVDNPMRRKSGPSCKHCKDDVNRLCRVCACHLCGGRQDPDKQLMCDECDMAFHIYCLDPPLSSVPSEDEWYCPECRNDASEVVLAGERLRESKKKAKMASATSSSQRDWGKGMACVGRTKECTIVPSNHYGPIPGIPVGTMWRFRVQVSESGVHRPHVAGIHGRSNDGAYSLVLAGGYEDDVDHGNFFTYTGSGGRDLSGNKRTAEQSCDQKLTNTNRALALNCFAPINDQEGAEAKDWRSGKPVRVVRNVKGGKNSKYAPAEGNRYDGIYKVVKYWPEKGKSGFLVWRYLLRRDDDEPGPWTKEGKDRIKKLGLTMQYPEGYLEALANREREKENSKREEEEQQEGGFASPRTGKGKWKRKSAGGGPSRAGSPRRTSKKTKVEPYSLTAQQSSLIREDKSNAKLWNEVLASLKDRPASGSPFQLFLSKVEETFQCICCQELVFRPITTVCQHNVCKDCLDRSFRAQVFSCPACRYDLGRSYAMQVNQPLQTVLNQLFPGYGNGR
TDP2 inh – blocks human TDP2 phosphodiesterase activity | recombinant TDP2, T5PNP hydrolysis, p-nitrophenol absorbance 415 nm | O95551 | AID 720702 | hit rate 0.34% among 370,000 | inhibition, % at 12.8 µM;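 active = inhibition above the mean of all tested compounds plus 3 SD, set per campaign, cut at about 25% in these data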;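 also: 0% = DMSO with enzyme and 100% = buffer with substrate but no TDP2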
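Assay system: Recombinant human TDP2 | Quantity: 120 nM TDP2 per well | Incubation: 2 h at 37 °C | Signal: Epi absorbance | Evaluation: Percent inhibition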
TDP2 inh conf – human TDP2 inhibition, confirmation. shares compounds with TDP2 inh. recombinant human TDP2, absorbance read-out. inhibition, % at 12.8 µM. hit rate 22% among 1,100. AID 743263; in the data active = inhibition above about 25%;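 also: 0% = vehicle with enzyme and 100% = no enzyme buffer only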
IN multimer act – counter-screen for LEDGF/p75 integration inhibitors: HIV-1 integrase multimerization activators; shares compounds with LEDGF integ inh; TR-FRET HIV-1 integrase multimerization, biochemical; activation, % at 7.7 µM; hit rate 17% among 2,000; in the data active = activation above about 8.9%
TRFRET interf – TR-FRET optical interference, LEDGF/p75 integration counter-screen | shares compounds with LEDGF integ inh | TR-FRET optical interference counterscreen, HIV-1 IN multimerization | inhibition, % at 7.7 µM | 2,000 tested, under 10 active;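 active = inhibition above the mean over all tested compounds plus 3 SD, which no compound reached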;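 also: 0% = integrase with antibodies and DMSO and 100% = antibodies without integrase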
LEDGF integ conf – LEDGF/p75-dependent HIV-1 integration inhibition, confirmation | shares compounds with LEDGF integ inh | inhibition, % at 3.7 µM | TR-FRET LEDGF/p75-dependent HIV-1 integration, biochemical | hit rate 36% among 2,000; in the data active = inhibition above about 14%
An asterisk follows results filed as active; i = inactive; . = no result given.

SMILES	LEDGF integ inh	MBD2 DNA inh	UHRF1 binding	TDP2 inh	TDP2 inh conf	IN multimer act	TRFRET interf	LEDGF integ conf
Cc1ccc(-c2cc(C(F)F)n3ncc(C(=O)N4CCC5(CC4)OCCO5)c3n2)cc1	2.5	4.9	14.7	-7.2	.	.	.	.
O=C1NC(=O)N(Cc2ccccc2)C(=O)/C1=C/C=C/c1ccco1	28.8*	-1.9	7.7	9.1	.	-0.3	1.4	29.9*
c1ccc2c(c1)-c1cccc3cccc-2c13	i	1.9	0.2	-12.2	.	.	.	.
Nc1c(C(=O)NCCCc2ccccc2)c2nc3ccccc3nc2n1Cc1cccs1	25.6*	1.2	10.4	59.9*	2.2	-2.3	8.1	-2.6
CCOc1ccccc1N1C(=O)CC(=O)NC1=O	2.2	-4.4	-2.2	2.8	.	.	.	.
CC1CC2(O)c3nonc3CCC2N1O (stereo not given)	4.6	8.6	5.5	-0.7	.	.	.	.
O=c1[nH]c(=O)n(-c2cccc(F)c2)c(O)c1/C=C1\C=Nc2ccccc21	5.2	11.8	22.2*	32.5*	13.7	.	.	.
COc1ccc(OCC#CCN2CCNCC2)cc1	2.5	-1.9	-0.5	31.3*	2.5	.	.	.
O=C(NCCN1CCC2(CC1)C(=O)NCN2c1ccccc1)C(c1ccccc1)c1ccccc1	2.1	0.9	-1.2	6.2	.	.	.	.
Fc1ccc(CNCCc2ccccc2F)cc1	-3.5	1.0	-0.1	6.5	.	.	.	.
O=C(NC1CCCCC1)Oc1cc2oc(=O)sc2cc1Cl	0.4	7.9	6.0	29.5*	12.4	.	.	.
COc1ccc(-n2c(O)c(C(C)=NCCCn3ccnc3)c(=O)[nH]c2=O)cc1	-4.4	2.1	0.6	-3.4	.	.	.	.
Cc1cccc2nc(-c3ccccc3)c(-c3ccc(CN4CCC(n5c(=O)[nH]c6cc(Cl)ccc65)CC4)cc3)nc12	-3.7	4.6	1.3	3.6	.	.	.	.
COc1cc2c(cc1OC)-c1c(OC)c(OC)cc3c1C(C2)N(C)CC3 (stereo not given)	19.6*	12.9	34.4*	51.9*	59.9*	2.4	-8.2	11.0
Cc1ccc(OC(=O)N(C)C[C@H]2OCc3cnnn3CCCC(=O)N([C@@H](C)CO)C[C@H]2C)cc1	-0.1	6.2	-0.9	2.0	.	.	.	.
COC(=O)C(O)(c1c(C)[nH]n(-c2ccccc2)c1=O)C(F)(F)F (stereo not given)	25.8*	-8.4	-0.8	26.7*	44.5*	1.1	-3.8	11.8
CCCCNC(C)Cc1ccccc1 (stereo not given)	-1.9	3.6	0.3	1.0	.	.	.	.
Cc1nn(Cc2c(Cl)cccc2Cl)c(Cl)c1C(=O)O	-2.7	1.6	0.7	2.5	.	.	.	.
COCCCn1c(N)c(C(=O)NCCC(C)C)c2nc3ccccc3nc21	7.9	2.7	6.9	40.8*	0.5	.	.	.
COc1ccc(CN2C(=O)NC(=O)/C(=C\c3ccco3)C2=O)cc1	13.9*	3.5	13.1	-3.5	.	5.8	-21.1	17.9*
O=C(Nc1ccccc1)OC1CN=C(N[N+](=O)[O-])NC1 (stereo not given)	-3.1	-0.6	-1.1	3.1	.	.	.	.
O=C1NC(=O)N(c2ccc3c(c2)OCO3)C(=O)/C1=C\c1ccc(-c2ccccc2C(=O)O)o1	4.2	2.3	18.4	-2.5	.	.	.	.
Cc1cccc2c1=NC(=O)/C(=C/c1c(O)[nH]c(=O)[nH]c1=O)C=2	0.6	-6.0	-9.8	31.8*	37.5*	.	.	.
O=C(Nc1ccccc1)N1Cc2cc(Br)ccc2-n2nncc2C1	1.7	-0.4	-1.5	-1.5	.	.	.	.
O=C(CN1CCOCC1)c1cccc2ccccc12	1.9	-7.5	1.7	25.3*	16.2	.	.	.
SMILES	LEDGF integ inh	MBD2 DNA inh	UHRF1 binding	TDP2 inh	TDP2 inh conf	IN multimer act	TRFRET interf	LEDGF integ conf
O=c1[nH]c(=S)[nH]c(O)c1/C=C1/C=c2ccccc2=N1	-1.1	-5.8	-3.4	4.3	.	.	.	.
N#Cc1ccc2nc(-c3ccc(CN4CCC(n5c(=O)[nH]c6cc(Cl)ccc65)CC4)cc3)c(-c3ccccc3)nc2c1	-2.6	-3.0	-2.0	8.5	.	.	.	.
COc1ccc(CN2C(=O)NC(=O)/C(=C\c3cc(OC)c(OC)c(OC)c3)C2=O)cc1	-1.9	-5.5	-5.2	5.7	.	.	.	.
CCn1cc(C=C2C(=O)NC(=O)NC2=O)c2ccccc21	-1.0	0.8	-8.1	27.5*	6.6	.	.	.
CCCCn1nnnc1C(CCSC)N1CCC(n2c(=O)[nH]c3ccccc32)CC1 (stereo not given)	-3.8	-1.7	1.3	-3.2	.	.	.	.
CCCCn1c(NS(=O)(=O)c2ccc(C)cc2)c(C(=O)OCC)c2nc3ccccc3nc21	32.5*	-0.4	13.2	71.2*	36.2*	1.1	-3.9	10.5
CC(C)OCCCNC(=O)c1c(N)n(CC2CCCO2)c2nc3ccccc3nc12 (stereo not given)	28.6*	5.6	10.1	82.5*	6.6	0.2	-1.2	7.5
CC(C)c1ccc(N2C(=O)NC(=O)/C(=C\c3cnc(-c4ccccc4)nc3)C2=O)cc1	-0.6	-1.0	15.0	5.0	.	.	.	.
Cc1ccccc1OCCN=Cc1c(O)n(C)c(=O)n(C)c1=O	-4.3	-1.7	2.9	1.8	.	.	.	.
Cc1cccc(OCCn2cccc2/C=C2/C(=O)NC(=O)N(Cc3ccco3)C2=O)c1	50.2*	4.4	48.5*	8.5	.	4.0	-14.7	24.1*
Cc1cc(C)cc(N2C(=O)NC(=O)/C(=C\c3cccn3-c3ccccc3)C2=O)c1	0.1	-6.2	5.5	8.2	.	.	.	.
CCCCn1c(NC(=O)c2ccco2)c(C(=O)OCC)c2nc3ccccc3nc21	30.5*	10.4	17.3	79.3*	76.5*	-1.5	5.5	61.6*
CCN(CC)c1ccc(N=Cc2c(O)n(-c3ccccc3)c(=O)[nH]c2=O)cc1	12.1	-3.8	2.6	1.1	.	.	.	.
CCC(=Nc1ccccc1N)c1c(O)[nH]c(=O)[nH]c1=O	1.4	-3.8	-6.8	25.2*	13.0	.	.	.
CN1C[C@H](CO)C=C2c3cccc4[nH]cc(c34)C[C@H]21	16.4*	-5.0	-4.7	13.1	.	0.7	-3.5	3.5
CCCCn1nnnc1C(CCc1ccccc1)N1CCC(n2c(=O)[nH]c3ccccc32)CC1 (stereo not given)	20.4*	7.8	1.4	4.0	.	-0.1	0.3	-2.5
CCCCn1c(N)c(C(=O)OCCOC)c2nc3ccccc3nc21	4.1	-5.6	-0.1	7.1	.	.	.	.
CCN(CC)c1ccc(N=Cc2c(O)[nH]c(=O)[nH]c2=O)cc1	26.3*	-4.6	11.0	7.7	.	12.3*	-44.0	3.1
Nc1c(Br)cc2c3c(cccc13)-c1ccccc1-2	6.4	6.5	12.1	63.7*	16.9	.	.	.
O=c1nc(/C=C/c2ccc(Cl)cc2Cl)cc(C(F)(F)F)[nH]1	2.3	-4.3	-0.2	29.0*	17.8	.	.	.
